Assay results reported in ChEMBL document CHEMBL4038325, “Opioid Receptor Modulators with a Cinnamyl Group” (J Med Chem, 2017).
Active and inactive are the calls of the source. The calls are words filed in the database; no cut-off is given here.

Experiments:
[1] = biological target: T1, Kappa-type opioid receptor (Homo sapiens, UniProt P41145); conditions: HEK-293T, at 10 µM
Mu-type opioid receptor [2] = biological target: T2, Mu-type opioid receptor (Homo sapiens, UniProt P35372); experiment: Agonist activity at recombinant human MOR expressed in HEK293T cells assessed as inhibition of forskolin-stimulated cAMP level at 10 uM preincubated for 15 to 20 mins followed by forskolin addition by GloSensor assay relative to control; type: functional, cell-based; conditions: HEK-293T
In short: (§1)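 HEK293T transiently co-transfected (calcium phosphate) with DOR or MOR plus pGloSensor-22F. Cells were loaded with luciferin in HBSS/20 mM HEPES pH 7.4 for 90 min, then given compound in triplicate for 15-20 min at 37°C. Forskolin added (final 10 µM); luminescence read. cAMP signal normalized to forskolin-alone control.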

[3] = biological target: T1, Kappa-type opioid receptor; conditions: HEK-293T, at 10 µM; remark: listed apart in the source
Mu-type opioid receptor [4] = biological target: T2, Mu-type opioid receptor; conditions: HEK-293T, at 10 µM
[5] = biological target: T1, Kappa-type opioid receptor; experiment: Agonist activity at recombinant human KOR expressed in HEK293T cells assessed as inhibition of forskolin-stimulated cAMP level preincubated for 15 to 20 mins followed by forskolin addition by GloSensor assay; type: functional, cell-based; conditions: for inhibition: HEK-293T
In short: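 HEK293T transiently transfected with hKOR plus GloSensor-22F plasmid. Compounds (10 µM to 10 pM, triplicate) added for 15-20 min at 37°C, then forskolin added (final 10 µM). Luminescence of live cells normalized to % forskolin-alone control. IC50 from non-linear regression; two independent experiments.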

[6] = biological target: Delta-type opioid receptor (Homo sapiens) (UniProt P41143); experiment: Agonist activity at recombinant human DOR expressed in HEK293T cells assessed as inhibition of forskolin-stimulated cAMP level at 10 uM preincubated for 15 to 20 mins followed by forskolin addition by GloSensor assay relative to control; type: functional, cell-based; conditions: HEK-293T
In short: as §1

Mu-type opioid receptor [7] = biological target: T2, Mu-type opioid receptor; type: functional, cell-based, HEK-293T
[8] = biological target: Delta-type opioid receptor (Homo sapiens) (UniProt P41143); experiment: Antagonist activity at recombinant human DOR expressed in HEK293T cells assessed as reduction in DADLE-induced inhibition of forskolin-stimulated cAMP level at 10 uM preincubated for 15 to 20 mins followed by DADLE and forskolin addition by GloSensor assay relative to control; type: functional, cell-based; conditions: HEK-293T
In short: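 HEK293T transiently expressing DOR plus GloSensor-22F were given compound in triplicate for 15-20 min at 37°C. DADLE (1 µM) was then added, followed by forskolin (10 µM); luminescence read. Signal normalized to % control (agonist + forskolin).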

Mus musculus [9] = experiment: Analgesic activity in C57BL/6J mouse assessed as tail withdrawal latency at 10 mg/kg measured after 30 mins in presence of KOR antagonist norBNI by tail flick test; type: functional, organism-based
In short: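 Male C57BL/6J mice (5-6/group) received norBNI 10 mg/kg i.p. 30 min before test compound at 10 mg/kg i.p. Tail withdrawal latency in 52 ± 0.5°C water was measured at the 30 min time point, three readings, by a blinded observer.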

D(2) dopamine receptor [10] = biological target: T3, D(2) dopamine receptor (Homo sapiens, UniProt P14416); experiment: Antagonist activity at dopamine D2 receptor (unknown origin) at 10 uM
In short: (§2)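 Primary screen, agonist and antagonist modes, each receptor tested separately. Compounds at 10 µM in triplicate; response taken as % inhibition or stimulation relative to control. Compounds giving at least 50% effect were then run over 10 µM to 10 pM to obtain EC50/IC50.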

Mus musculus [11] = experiment: Analgesic activity in C57BL/6J mouse assessed as tail withdrawal latency at 10 mg/kg by tail flick test; type: functional, organism-based
In short: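 Male C57BL/6J mice, 6-8 weeks, 22-25 g; 5-6 per group. Dosed 10 mg/kg i.p. Distal third of tail immersed in 52 ± 0.5°C water; latency recorded three times per time point by a blinded observer. Latency expressed as % of baseline taken 15 min before dosing, followed over time; area under curve also calculated.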

[12] = biological target: Histamine H1 receptor (Homo sapiens) (UniProt P35367); experiment: Agonist activity at histamine H1 receptor (unknown origin) at 10 uM
In short: as §2

[13] = biological target: Histamine H1 receptor (Homo sapiens) (UniProt P35367); experiment: Antagonist activity at histamine H1 receptor (unknown origin) at 10 uM
In short: as §2

D(2) dopamine receptor [14] = biological target: T3, D(2) dopamine receptor; experiment: Agonist activity at dopamine D2 receptor (unknown origin) at 10 uM
In short: as §2

T1 sequence (P41145 whole entry): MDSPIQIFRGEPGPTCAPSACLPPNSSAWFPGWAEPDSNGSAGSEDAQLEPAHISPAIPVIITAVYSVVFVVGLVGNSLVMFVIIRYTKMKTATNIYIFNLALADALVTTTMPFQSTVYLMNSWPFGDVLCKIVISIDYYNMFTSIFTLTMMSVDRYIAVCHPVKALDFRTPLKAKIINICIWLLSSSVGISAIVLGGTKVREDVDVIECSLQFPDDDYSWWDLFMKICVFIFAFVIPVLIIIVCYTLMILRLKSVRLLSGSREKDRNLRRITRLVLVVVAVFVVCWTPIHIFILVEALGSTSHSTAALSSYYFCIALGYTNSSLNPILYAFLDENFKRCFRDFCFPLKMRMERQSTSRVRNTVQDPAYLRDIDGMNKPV
T2 sequence (P35372 whole entry): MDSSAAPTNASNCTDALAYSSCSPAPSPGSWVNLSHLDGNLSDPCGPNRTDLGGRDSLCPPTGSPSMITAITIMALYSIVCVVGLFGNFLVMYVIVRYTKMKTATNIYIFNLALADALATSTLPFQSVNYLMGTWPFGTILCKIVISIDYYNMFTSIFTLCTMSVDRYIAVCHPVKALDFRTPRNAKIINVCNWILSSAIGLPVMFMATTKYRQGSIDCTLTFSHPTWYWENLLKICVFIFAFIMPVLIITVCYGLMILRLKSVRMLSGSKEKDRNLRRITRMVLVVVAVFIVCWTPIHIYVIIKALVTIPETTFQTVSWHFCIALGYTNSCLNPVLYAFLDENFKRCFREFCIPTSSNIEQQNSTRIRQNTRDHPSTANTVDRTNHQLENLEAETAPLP
Sequence of Delta-type opioid receptor (Homo sapiens) (P41143 whole entry): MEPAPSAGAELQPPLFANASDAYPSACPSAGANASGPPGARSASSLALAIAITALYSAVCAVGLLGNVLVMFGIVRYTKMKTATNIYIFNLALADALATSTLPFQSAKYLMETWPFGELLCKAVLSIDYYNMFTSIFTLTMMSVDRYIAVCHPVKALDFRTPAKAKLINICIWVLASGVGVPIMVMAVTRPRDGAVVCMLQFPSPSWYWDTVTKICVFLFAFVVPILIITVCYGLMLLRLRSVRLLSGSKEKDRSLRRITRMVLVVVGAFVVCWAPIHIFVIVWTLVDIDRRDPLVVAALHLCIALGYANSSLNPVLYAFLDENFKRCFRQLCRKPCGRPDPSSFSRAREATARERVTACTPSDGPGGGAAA
Sequence of Histamine H1 receptor (Homo sapiens) (P35367 whole entry): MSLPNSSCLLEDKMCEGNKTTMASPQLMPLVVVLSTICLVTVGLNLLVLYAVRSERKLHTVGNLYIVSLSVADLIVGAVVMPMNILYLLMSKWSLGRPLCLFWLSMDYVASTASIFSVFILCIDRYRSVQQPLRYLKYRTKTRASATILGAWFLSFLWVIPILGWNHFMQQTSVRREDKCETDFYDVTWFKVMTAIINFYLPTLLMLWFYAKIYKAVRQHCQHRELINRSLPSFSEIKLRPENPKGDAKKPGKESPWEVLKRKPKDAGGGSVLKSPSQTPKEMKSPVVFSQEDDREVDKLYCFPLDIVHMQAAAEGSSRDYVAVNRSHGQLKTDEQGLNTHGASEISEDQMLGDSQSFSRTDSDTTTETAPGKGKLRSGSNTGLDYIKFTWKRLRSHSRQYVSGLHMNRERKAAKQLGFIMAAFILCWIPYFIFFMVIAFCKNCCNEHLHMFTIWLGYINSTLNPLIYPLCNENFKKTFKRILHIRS
T3 sequence (P14416 whole entry): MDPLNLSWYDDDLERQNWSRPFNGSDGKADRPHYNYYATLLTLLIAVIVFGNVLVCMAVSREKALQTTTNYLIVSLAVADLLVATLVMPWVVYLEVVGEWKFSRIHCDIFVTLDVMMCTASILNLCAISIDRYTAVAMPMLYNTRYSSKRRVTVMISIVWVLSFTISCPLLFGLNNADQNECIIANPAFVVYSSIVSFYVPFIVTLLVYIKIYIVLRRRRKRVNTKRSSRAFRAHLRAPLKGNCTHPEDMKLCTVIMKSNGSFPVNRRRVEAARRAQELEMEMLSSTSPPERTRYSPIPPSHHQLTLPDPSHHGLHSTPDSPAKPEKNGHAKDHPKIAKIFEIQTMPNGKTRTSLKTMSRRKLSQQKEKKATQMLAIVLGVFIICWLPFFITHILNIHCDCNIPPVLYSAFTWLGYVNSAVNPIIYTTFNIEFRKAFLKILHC

| Structure (SMILES) | inhibition [1] | inhibition (Mu-type opioid receptor [2]) | inhibition (Mu-type opioid receptor [4]) | inhibition [5] | inhibition [3] | inhibition [6] | inhibition [8] | also measured |
| --- | --- | --- | --- | --- | --- | --- | --- | --- |
| O=C(O)CNC(=O)C(Cc1ccccc1)CN1CCN(c2ccccc2O)CC1 (stereo not given) | inactive | inactive | inactive |  | inactive |  |  |  |
| CC(C)C[C@H](NC(=O)/C(=C/c1ccccc1)CN1CC[C@@](C)(c2cccc(O)c2)[C@@H](C)C1)C(=O)O | inactive |  | 50% |  | inactive | inactive | inactive | IC50 (Mu-type opioid receptor [7]; read-out: IC50): 780 nM; IC50 (Mu-type opioid receptor [7]; read-out: pIC50 (converted)): 782 to 794 nM |
| CC(C)[C@H](NC(=O)/C(=C/c1ccccc1)CN1CC[C@@](C)(c2cccc(O)c2)[C@@H](C)C1)C(=O)O | inactive |  | 50% |  | inactive | inactive | inactive | IC50 (Mu-type opioid receptor [7]; read-out: IC50): 650 nM; IC50 (Mu-type opioid receptor [7]; read-out: pIC50 (converted)): 658 to 661 nM |
| COc1ccccc1N1CCN(C/C(=C\c2ccccc2)C(=O)NCC(=O)O)CC1 | inactive | inactive | inactive | inactive |  |  |  |  |
| COc1ccccc1N1CCN(CCC(C(=O)N(C)C)(c2ccccc2)c2ccccc2)CC1 |  | Active |  |  |  |  |  |  |
| CCC(C)C(NC(=O)/C(=C/c1ccccc1)CN1CC[C@@](C)(c2cccc(O)c2)[C@@H](C)C1)C(=O)O (stereo not given in full) | inactive |  | 50% |  | inactive | inactive | inactive | IC50 (Mu-type opioid receptor [7]; read-out: IC50): 1600 nM; IC50 (Mu-type opioid receptor [7]; read-out: pIC50 (converted)): 1600 to 1620 nM |
| CCCC(NC(=O)/C(=C/c1ccccc1)CN1CC[C@@](C)(c2cccc(O)c2)[C@@H](C)C1)C(=O)O (stereo not given in full) | inactive |  | 50% |  | inactive | inactive | inactive | IC50 (Mu-type opioid receptor [7]; read-out: IC50): 2320 nM; IC50 (Mu-type opioid receptor [7]; read-out: pIC50 (converted)): 2320 to 2340 nM |
| CC(C)C[C@H](NC(=O)/C(=C/c1ccccc1)CN1CCN(c2ccc(O)cc2)CC1)C(=O)O | inactive | inactive | inactive | inactive |  |  |  |  |
| CCCC(NC(=O)/C(=C/c1ccccc1)CN1CCN(c2ccc(O)cc2)CC1)C(=O)O (stereo not given) | inactive | inactive | inactive | inactive |  |  |  |  |
| CC1(c2cccc(O)c2)CCN(C/C(=C\c2ccccc2)C(=O)O)CC1 | inactive |  | 50% |  | inactive | inactive | inactive | IC50 (Mu-type opioid receptor [7]; read-out: IC50): 18 nM; IC50 (Mu-type opioid receptor [7]; read-out: pIC50 (converted)): 18.6 to 76.6 nM |
| C[C@H]1CN(C[C@H](Cc2ccccc2)C(=O)NCC(=O)O)CC[C@@]1(C)c1cccc(O)c1 | inactive |  | 50% |  | inactive | inactive | inactive |  |

The next lines start with results.

| inhibition [1] | inhibition (Mu-type opioid receptor [2]) | inhibition (Mu-type opioid receptor [4]) | inhibition [5] | Structure (SMILES) | inhibition [3] | inhibition [6] | inhibition [8] | also measured |
| --- | --- | --- | --- | --- | --- | --- | --- | --- |
| inactive | inactive | inactive |  | O=C(O)CNC(=O)C(Cc1ccccc1)CN1CCN(c2ccccc2)CC1 (stereo not given) | inactive |  |  |  |
| inactive | inactive | inactive | inactive | CCC(C)C(NC(=O)/C(=C/c1ccccc1)CN1CCN(c2ccc(O)cc2)CC1)C(=O)O (stereo not given) |  |  |  |  |
| inactive |  |  |  | O=C(O)CNC(=O)/C(=C/c1ccccc1)CN1CCN(c2cccc(O)c2)CC1 |  |  |  |  |
| inactive | inactive | inactive | inactive | CC(C)[C@H](NC(=O)/C(=C/c1ccccc1)CN1CCN(c2ccc(O)cc2)CC1)C(=O)O |  |  |  |  |
| inactive | inactive | inactive | inactive | O=C(O)CNC(=O)/C(=C/c1ccccc1)CN1CCN(c2ccc(O)cc2)CC1 |  |  |  |  |
| inactive | inactive | inactive |  | COc1ccc(N2CCN(CC(Cc3ccccc3)C(=O)NCC(=O)O)CC2)cc1 (stereo not given) | inactive |  |  |  |
|  | inactive | inactive |  | O=C(O)/C(=C/c1ccccc1)CN1CCN(c2cccc(Cl)c2Cl)CC1 |  | inactive | inactive | Activity (Mus musculus [9]): inactive; inhibition (INH) (D(2) dopamine receptor [10]): Not Active; Activity (Mus musculus [11]): Dose-dependent effect; Activity [12]: inactive; inhibition [13]: inactive; Activity (D(2) dopamine receptor [14]): Not Active; IC50 ([5]; read-out: IC50): 800 nM; IC50 ([5]; read-out: pIC50 (converted)): 716 to 813 nM |
| inactive | inactive | inactive | inactive | COc1cccc(N2CCN(C/C(=C\c3ccccc3)C(=O)NCC(=O)O)CC2)c1 |  |  |  |  |
|  | inactive | inactive |  | CC(C)[C@H](NC(=O)/C(=C/c1ccccc1)CN1CCN(c2ccc(Cl)cc2)CC1)C(=O)O |  | inactive | inactive | Activity (Mus musculus [9]): inactive; inhibition (INH) (D(2) dopamine receptor [10]): Not Active; Activity (Mus musculus [11]): Dose-dependent effect; Activity [12]: inactive; inhibition [13]: inactive; Activity (D(2) dopamine receptor [14]): Not Active; IC50 ([5]; read-out: IC50): 910 nM; IC50 ([5]; read-out: pIC50 (converted)): 910 to 948 nM |
| inactive | inactive | inactive |  | COc1ccccc1N1CCN(CC(Cc2ccccc2)C(=O)NCC(=O)O)CC1 (stereo not given) | inactive |  |  |  |
| Active |  |  |  | Cc1cccc(Oc2ccc(C(=O)N[C@H](CN3CCN(c4cccc(O)c4)[C@@H](C)C3)C(C)C)cc2)c1 |  |  |  |  |
| inactive | inactive | inactive | inactive | COc1ccc(N2CCN(C/C(=C\c3ccccc3)C(=O)NCC(=O)O)CC2)cc1 |  |  |  |  |
|  | inactive | inactive |  | CCOC(=O)C(NC(=O)/C(=C/c1ccccc1)CN1CCN(c2nsc3ccccc23)CC1)C(C)C (stereo not given) |  | inactive | inactive | inhibition (INH) (D(2) dopamine receptor [10]): Not Active; Activity [12]: inactive; inhibition [13]: inactive; Activity (D(2) dopamine receptor [14]): Not Active; IC50 ([5]; read-out: IC50): 1800 nM; IC50 ([5]; read-out: pIC50 (converted)): 1910 to 1980 nM |
